Data published in ChEMBL document CHEMBL4270573, “Novel nicotinoyl pyrazoline derivates bearing N-methyl indole moiety as antitumor agents: Design, synthesis and evaluation” (Eur J Med Chem, 2018).
Calls of active or inactive are those of the source. The calls are words filed in the database; no cut-off is given here.

Tests used:
HepG2 [1] = assay: Cell cycle arrest in human HepG2 cells assessed as accumulation at G0/G1 phase at 0.040 uM after 24 hrs by propidium iodide staining based flow cytometric analysis (reference value: 55.63%); format: functional
Procedure, shortened: (§1)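 HepG2 and HeLa cells were exposed to 0, 0.020, 0.040, 0.060, 0.080 or 0.10 µM for 6, 12 or 24 h. DNA content was stained with propidium iodide and analysed by flow cytometry to give the percentage of cells in G0/G1, S and G2/M phases; sub-G1 cells were also recorded.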

Mus musculus [2] = assay: Toxicity in nude mouse xenografted with human HeLa cells assessed as edema in spleen at 10 to 20 mg/kg, ip after 14 days by hematoxylin and eosin staining based microscopic analysis; format: organism-based; conditions: in vivo, 336 h
Mus musculus [3] = assay: Nephrotoxicity in nude mouse xenografted with human HeLa cells assessed as necrosis in kidney at 10 to 20 mg/kg, ip after 14 days by hematoxylin and eosin staining based microscopic analysis; format: toxicity, organism-based; conditions: in vivo, 336 h
HeLa [4] = assay: Growth inhibition of human HeLa cells after 48 hrs by MTT assay; format: functional
Procedure, shortened: (§2)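 Proliferation read-out; GI50 taken as the concentration giving 50% reduction of cancer cell proliferation.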

HeLa [5] = assay: Induction of apoptosis in human HeLa cells assessed as early apoptotic cells at 0.10 uM after 24 hrs by Annexin V-FITC/propidium iodide staining based flow cytometric analysis (reference value: 6.17%); format: functional
Procedure, shortened: (§3)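 HepG2 and HeLa cells were exposed to 0, 0.02, 0.040, 0.060, 0.080 and 0.10 µM for 6, 12 and 24 h. Cells were double-stained with Annexin V-FITC/PI and read by flow cytometry. Apoptotic rate was the percentage of FITC-positive cells, counting early plus late apoptotic.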

MCF7 = assay: Growth inhibition of human MCF7 cells after 48 hrs by MTT assay; format: functional; conditions: MCF7, 48 h; procedure, shortened: as §2
HeLa [6] = assay: Induction of apoptosis in human HeLa cells assessed as viable cells at 0.080 uM after 24 hrs by Annexin V-FITC/propidium iodide staining based flow cytometric analysis (reference value: 88.6%); format: functional; conditions: read-out: Activity; procedure, shortened: as §3
HepG2 [7] = assay: Induction of apoptosis in human HepG2 cells assessed as early apoptotic cells at 0.10 uM after 24 hrs by Annexin V-FITC/propidium iodide staining based flow cytometric analysis (reference value: 2.31%); format: functional; procedure, shortened: as §3
HepG2 [8] = assay: Cell cycle arrest in human HepG2 cells assessed as accumulation at G0/G1 phase at 0.10 uM after 24 hrs by propidium iodide staining based flow cytometric analysis (reference value: 55.63%); format: functional; procedure, shortened: as §1
Tubulin (Homo sapiens) [9] = target: T1, Tubulin (Homo sapiens) (UniProt P68371+Q9H4B7+P0DPH7+P68366+Q13509+Q71U36+P04350+Q3ZCM7+P07437+P68363+Q9BQE3+Q6PEY2+Q13885+Q9BVA1+Q9BUF5); assay: Inhibition of tubulin polymerization in human HeLa cells assessed as abnormal microtubule network formation at 0.04 to 0.1 uM after 12 hrs by DAPI staining based immunofluorescence confocal laser scanning microscopic analysis; format: cell-based
Mus musculus [10] = assay: Cardiotoxicity in nude mouse xenografted with human HeLa cells assessed as necrosis in heart at 10 to 20 mg/kg, ip after 14 days by hematoxylin and eosin staining based microscopic analysis; format: toxicity, organism-based; conditions: in vivo, 336 h
Procedure, shortened: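 Excised tumours and heart, liver, kidney and spleen were H&E-stained and examined microscopically. Tumour scoring covered cell arrangement and necrosis. Organ scoring covered inflammatory infiltration, edema, necrosis and cell morphology.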

Tubulin (Homo sapiens) [11] = target: T1, Tubulin (Homo sapiens); assay: Inhibition of tubulin polymerization in human HepG2 cells assessed as abnormal microtubule network formation at 0.04 to 0.1 uM after 12 hrs by DAPI staining based immunofluorescence confocal laser scanning microscopic analysis; format: cell-based
HeLa [12] = assay: Induction of apoptosis in human HeLa cells assessed as viable cells at 0.060 uM after 24 hrs by Annexin V-FITC/propidium iodide staining based flow cytometric analysis (reference value: 88.6%); format: functional; conditions: read-out: Activity; procedure, shortened: as §3
HeLa [13] = assay: Cell cycle arrest in human HeLa cells assessed as accumulation at G2/M phase at 0.020 uM after 24 hrs by propidium iodide staining based flow cytometric analysis (reference value: 17.72%); format: functional; procedure, shortened: as §1
HepG2 [14] = assay: Cell cycle arrest in human HepG2 cells assessed as accumulation at S phase at 0.020 uM after 24 hrs by propidium iodide staining based flow cytometric analysis (reference value: 20.40%); format: functional; procedure, shortened: as §1
HeLa [15] = assay: Induction of apoptosis in human HeLa cells assessed as late apoptotic cells at 0.10 uM after 24 hrs by Annexin V-FITC/propidium iodide staining based flow cytometric analysis (reference value: 4.98%); format: functional; procedure, shortened: as §3
HepG2 [16] = assay: Induction of apoptosis in human HepG2 cells assessed as necrotic cells at 0.080 uM after 24 hrs by Annexin V-FITC/propidium iodide staining based flow cytometric analysis (reference value: 0.270%); format: functional; procedure, shortened: as §3
HeLa [17] = assay: Cell cycle arrest in human HeLa cells assessed as accumulation at S phase at 0.040 uM after 24 hrs by propidium iodide staining based flow cytometric analysis (reference value: 17.46%); format: functional; procedure, shortened: as §1
HepG2 [18] = assay: Cell cycle arrest in human HepG2 cells assessed as accumulation at G2/M phase at 0.080 uM after 24 hrs by propidium iodide staining based flow cytometric analysis (reference value: 20.17%); format: functional; procedure, shortened: as §1
HeLa [19] = assay: Induction of apoptosis in human HeLa cells assessed as viable cells at 0.040 uM after 24 hrs by Annexin V-FITC/propidium iodide staining based flow cytometric analysis (reference value: 88.6%); format: functional; conditions: read-out: Activity; procedure, shortened: as §3
HepG2 [20] = assay: Induction of apoptosis in human HepG2 cells assessed as viable cells at 0.060 uM after 24 hrs by Annexin V-FITC/propidium iodide staining based flow cytometric analysis (reference value: 94.5%); format: functional; conditions: HepG2, 24 h, read-out: Activity; procedure, shortened: as §3
HeLa [21] = assay: Cell cycle arrest in human HeLa cells assessed as accumulation at G0/G1 phase at 0.040 uM after 24 hrs by propidium iodide staining based flow cytometric analysis (reference value: 66.26%); format: functional; procedure, shortened: as §1
HepG2 [22] = assay: Induction of apoptosis in human HepG2 cells assessed as late apoptotic cells at 0.060 uM after 24 hrs by Annexin V-FITC/propidium iodide staining based flow cytometric analysis (reference value: 2.93%); format: functional; procedure, shortened: as §3
HepG2 [23] = assay: Induction of apoptosis in human HepG2 cells assessed as viable cells at 0.040 uM after 24 hrs by Annexin V-FITC/propidium iodide staining based flow cytometric analysis (reference value: 94.5%); format: functional; conditions: HepG2, 24 h, read-out: Activity; procedure, shortened: as §3
Mus musculus [24] = assay: Toxicity in nude mouse xenografted with human HeLa cells assessed as morphological changes in spleen cells at 10 to 20 mg/kg, ip after 14 days by hematoxylin and eosin staining based microscopic analysis; format: organism-based; conditions: in vivo, 336 h
HeLa [25] = assay: Cell cycle arrest in human HeLa cells assessed as accumulation at G0/G1 phase at 0.080 uM after 24 hrs by propidium iodide staining based flow cytometric analysis (reference value: 66.26%); format: functional; procedure, shortened: as §1
HeLa [26] = assay: Induction of apoptosis in human HeLa cells assessed as viable cells at 0.10 uM after 24 hrs by Annexin V-FITC/propidium iodide staining based flow cytometric analysis (reference value: 88.6%); format: functional; conditions: read-out: Activity; procedure, shortened: as §3
Mus musculus [27] = assay: Toxicity in nude mouse xenografted with human HeLa cells assessed as change in mouse heart weight at 10 to 20 mg/kg, ip after 14 days; format: organism-based; conditions: in vivo, 336 h
HeLa [28] = assay: Cell cycle arrest in human HeLa cells assessed as accumulation at G2/M phase after 6 to 24 hrs by propidium iodide staining based flow cytometric analysis; format: functional; procedure, shortened: as §1

With `COc1cccc(C2=NN(C(=O)c3ccc(C)nc3)C(c3cn(C)c4ccc(OC)cc34)C2)c1` (centres undefined) the Activity (HepG2 [1]) was 28.39%, the Activity (Mus musculus [2]) was “Non-Toxic” and the Activity (Mus musculus [3]) was “Non-Toxic”. For the same compound, the GI50 (HeLa [4]) was 34 nM, the Activity (HeLa [5]) was 32.8% and the GI50 (MCF7) was 90 nM. The viability at 0.08 µM (HeLa [6]) was 61.8%, the Activity (HepG2 [7]) was 18.5% and the Activity (HepG2 [8]) was 8.57%. The inhibition (Tubulin (Homo sapiens) [9]) was “Active”, the Activity (Mus musculus [10]) was “Non-Toxic” and the inhibition (Tubulin (Homo sapiens) [11]) was “Active”. The viability at 0.06 µM (HeLa [12]) was 66.9%, the Activity (HeLa [13]) was 21.23% and the Activity (HepG2 [14]) was 19.81%. The Activity (HeLa [15]) was 8.26%, the Activity (HepG2 [16]) was 2.95% and the Activity (HeLa [17]) was 7.43%. For the same compound, the Activity (HepG2 [18]) was 50.73%, the viability at 0.04 µM (HeLa [19]) was 84.5% and the viability at 0.06 µM (HepG2 [20]) was 85.7%. It also gave an Activity (HeLa [21]) of 49.63%, an Activity (HepG2 [22]) of 4.9% and a viability at 0.04 µM (HepG2 [23]) of 84.2%. For the same compound, the Activity (Mus musculus [24]) was “Non-Toxic”, the Activity (HeLa [25]) was 5.36% and the viability at 0.1 µM (HeLa [26]) was 58.2%. For the same compound, the Activity (Mus musculus [27]) was “Non-Toxic” and the Activity (HeLa [28]) was “Dose-dependent effect”.
